Key:
Rattus norvegicus [1] = species on record: Rattus norvegicus; assay: […] uptake of compound was determined in rat brain at 120 min following femoral injection of radiotracer; format: functional
Procedure, shortened: (§1)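 Sprague–Dawley rats under ether anesthesia received the ⁶⁷Cu complex (~2 µCi in 0.2 mL) into the femoral vein. Dosing solution was saline with ca. 5% ethanol and ≤0.5% DMSO, filtered at 0.2 µm, with radiochemical purity by silica TLC (ethanol). Organ radioactivity is expressed as % injected dose per organ. Mean ± SD, three rats per time point.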

Rattus norvegicus [2] = species on record: Rattus norvegicus; assay: […] uptake of compound was determined in rat heart at 120 min following femoral injection of radiotracer; format: functional, Myocardium; procedure, shortened: as §1
Rattus norvegicus [3] = species on record: Rattus norvegicus; assay: […] uptake of compound was determined in rat heart at 5 min following femoral injection of radiotracer; format: functional, Myocardium; procedure, shortened: as §1
Rattus norvegicus [4] = species on record: Rattus norvegicus; assay: […] uptake of compound was determined in rat brain at 5 min following femoral injection of radiotracer; format: functional; procedure, shortened: as §1
Rattus norvegicus [5] = species on record: Rattus norvegicus; assay: […] uptake of compound was determined in rat brain at 1 min following femoral injection of radiotracer; format: functional; procedure, shortened: as §1
Rattus norvegicus [6] = species on record: Rattus norvegicus; assay: […] uptake of compound was determined in rat heart at 1 min following femoral injection of radiotracer; format: functional, Myocardium; procedure, shortened: as §1
Albumin = Albumin (Homo sapiens, UniProt P02768); assay: Binding of compound in order to assess the amount of free (non-albumin-associated) radiotracer present in solutions of human serum albumin (35 mg/mL saline)
Chain of Albumin (P02768 whole entry): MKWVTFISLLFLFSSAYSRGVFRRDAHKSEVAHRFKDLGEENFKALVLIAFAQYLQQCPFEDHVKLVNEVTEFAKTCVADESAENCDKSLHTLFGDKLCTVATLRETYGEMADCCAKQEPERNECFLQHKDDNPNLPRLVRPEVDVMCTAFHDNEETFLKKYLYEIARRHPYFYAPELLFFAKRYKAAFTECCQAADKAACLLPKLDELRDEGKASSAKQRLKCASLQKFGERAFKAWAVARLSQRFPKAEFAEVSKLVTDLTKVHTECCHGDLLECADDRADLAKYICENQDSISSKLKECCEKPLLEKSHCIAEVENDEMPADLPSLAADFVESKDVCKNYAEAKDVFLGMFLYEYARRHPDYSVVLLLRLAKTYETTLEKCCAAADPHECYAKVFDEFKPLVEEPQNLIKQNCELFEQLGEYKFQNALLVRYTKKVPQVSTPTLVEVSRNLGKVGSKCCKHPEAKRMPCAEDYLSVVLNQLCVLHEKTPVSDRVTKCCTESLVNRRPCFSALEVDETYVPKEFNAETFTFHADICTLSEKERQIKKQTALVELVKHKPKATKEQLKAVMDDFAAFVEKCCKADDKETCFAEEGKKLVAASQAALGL
Procedure, shortened: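 ⁶⁷Cu complex (1–2 µL per 1 mL) mixed into freshly prepared albumin in normal saline. Within 2 min, loaded into 30,000 Da NMWL centrifugal ultrafilters and spun at once at 1000g, 20 min, 20 °C, 45° fixed-angle rotor. Filtrate and unfiltered solution γ-counted. Free % is the protein filtrate/unfiltered ratio divided by the same ratio in protein-free saline, ×100. Mean ± SD of 6–12 measurements.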

[7] = target: Serum albumin (Canis lupus familiaris) (UniProt P49822); assay: Binding of compound in order to assess the amount of free (non-albumin-associated) radiotracer present in solutions of dog serum albumin (35 mg/mL saline)
Chain of Serum albumin (Canis lupus familiaris) (P49822 whole entry, looked up): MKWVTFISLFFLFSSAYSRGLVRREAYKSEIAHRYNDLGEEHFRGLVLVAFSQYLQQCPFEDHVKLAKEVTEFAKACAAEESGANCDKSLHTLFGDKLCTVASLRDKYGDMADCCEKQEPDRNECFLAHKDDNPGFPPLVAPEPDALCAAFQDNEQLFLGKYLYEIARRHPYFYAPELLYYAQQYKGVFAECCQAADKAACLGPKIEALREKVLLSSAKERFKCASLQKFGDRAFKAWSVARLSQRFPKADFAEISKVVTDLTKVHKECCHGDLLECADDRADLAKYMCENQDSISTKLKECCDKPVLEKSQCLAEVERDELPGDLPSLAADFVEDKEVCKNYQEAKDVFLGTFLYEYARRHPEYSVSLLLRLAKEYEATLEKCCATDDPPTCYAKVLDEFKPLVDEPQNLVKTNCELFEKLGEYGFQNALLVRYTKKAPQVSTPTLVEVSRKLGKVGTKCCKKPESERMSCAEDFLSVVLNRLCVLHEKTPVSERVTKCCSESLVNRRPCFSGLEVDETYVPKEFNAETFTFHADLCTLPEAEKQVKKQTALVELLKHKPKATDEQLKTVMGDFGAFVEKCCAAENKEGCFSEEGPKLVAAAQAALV

Free complex (Albumin) [%] | Free complex [7] [%] | Molecule | Dose (Rattus norvegicus [1]) [%] | Dose (Rattus norvegicus [2]) [%] | Dose (Rattus norvegicus [3]) [%] | Dose (Rattus norvegicus [4]) [%] | Dose (Rattus norvegicus [5]) [%] | Dose (Rattus norvegicus [6]) [%]
– | – | C/N=C(\S)N/N=C/C(C)=N/N=C(/N)S | 1.1 | 2.03 | 2.44 | 1.37 | 1.4 | 2.73
– | – | C/N=C(\S)N/N=C(C)/C=N/N=C(/N)S | 1.67 | 2.59 | 2.86 | 1.81 | 1.72 | 2.84
– | – | C/N=C(\S)N/N=C/C(C)=N/N/C(S)=N/C | 3.2 | 3.3 | 3.4 | 3 | 3 | 2.7
– | – | CC(/C=N/N=C(\S)N(C)C)=N\N=C(/S)N(C)C | – | – | 0.43 | 2.2 | 3.1 | 0.97
– | – | C/N=C(\S)N/N=C(C)/C=N/N=C(\S)N(C)C | 1.63 | 0.89 | 1.27 | 1.8 | 2.76 | 1.43
– | – | CC(/C=N/N=C(\S)N(C)C)=N\N=C(\N)S | 1.98 | 1.05 | 1.23 | 1.97 | 2.79 | 1.59
– | – | CC(/C=N/N=C(/N)S)=N\N=C(\N)S [PYRUVALDEHYDE BIS(THIOSEMICARBAZONE)(PTS)] | – | – | 2.3 | 0.29 | 0.46 | 2.8
5.4 | 25.7 | Copper complex of Propane-1,2-diylidene-N-amino-methylaminomethanethione-N-amino-dimethylaminomethanethione | – | – | – | – | – | –
17.2 | 57.6 | Copper complex of Propane-1,2-diylidene-N-thiourea-N-amino-dimethylaminomethanethione | – | – | – | – | – | –
10.4 | 57.4 | Copper complex of Propane-1,2-diylidene-N-thiourea-N-amino-methylaminomethanethione [listing 1 of 2 here] | – | – | – | – | – | –
8.6 | 46.5 | Copper complex of Propane-1,2-diylidene-N-thiourea-N-amino-methylaminomethanethione [listing 2 of 2 here] | – | – | – | – | – | –
37 | 30.3 | Propyl glyoxal bis(thiosemicarbazone)(67Cu-n-PrTS) | – | – | – | – | – | –
